Data reported in ChEMBL document CHEMBL4382285, “Discovery of Novel Retigabine Derivatives as Potent KCNQ4 and KCNQ5 Channel Agonists with Improved Specificity” (ACS Med Chem Lett, 2019).
Activity calls are given as the source filed them. The rule behind the calls is not given here.

Key:
Format in all cases: cell-based
[1] = biological target: Potassium voltage-gated channel subfamily KQT member 5 (Homo sapiens, UniProt Q9NR82); assay: Activity at human KCNQ5 expressed in CHOK1 cells assessed as ratio of amplitude of outward current in presence of test compound to amplitude of outward current in absence of test compound at 10 uM at +60 mV by whole cell patch clamp assay
In short: (§1)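 CHO-K1 cells individually transfected with a single KCNQ subtype; whole-cell voltage clamp. Held at −80 mV, stepped from −90 to +60 mV in 10 mV increments (1500 ms), then to −120 mV for 500 ms. Outward current at −10 or +60 mV measured before (I0) and after (I) 10 μM compound; I/I0 >1 counts as activation. More than four cells per compound.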

[2] = biological target: Potassium voltage-gated channel subfamily KQT member 2 (Rattus norvegicus) (UniProt O88943); assay: Activity at rat KCNQ2 expressed in CHOK1 cells assessed as ratio of amplitude of outward current in presence of test compound to amplitude of outward current in absence of test compound at 10 uM at +60 mV by whole cell patch clamp assay; in short: as §1
[3] = biological target: T1, Potassium voltage-gated channel subfamily KQT member 4 (Homo sapiens, UniProt P56696); assay: (§2) Activation of human homomeric KCNQ4 expressed in CHOK1 cells at -10 mV by whole cell patch clamp assay
T1 sequence (P56696 whole entry): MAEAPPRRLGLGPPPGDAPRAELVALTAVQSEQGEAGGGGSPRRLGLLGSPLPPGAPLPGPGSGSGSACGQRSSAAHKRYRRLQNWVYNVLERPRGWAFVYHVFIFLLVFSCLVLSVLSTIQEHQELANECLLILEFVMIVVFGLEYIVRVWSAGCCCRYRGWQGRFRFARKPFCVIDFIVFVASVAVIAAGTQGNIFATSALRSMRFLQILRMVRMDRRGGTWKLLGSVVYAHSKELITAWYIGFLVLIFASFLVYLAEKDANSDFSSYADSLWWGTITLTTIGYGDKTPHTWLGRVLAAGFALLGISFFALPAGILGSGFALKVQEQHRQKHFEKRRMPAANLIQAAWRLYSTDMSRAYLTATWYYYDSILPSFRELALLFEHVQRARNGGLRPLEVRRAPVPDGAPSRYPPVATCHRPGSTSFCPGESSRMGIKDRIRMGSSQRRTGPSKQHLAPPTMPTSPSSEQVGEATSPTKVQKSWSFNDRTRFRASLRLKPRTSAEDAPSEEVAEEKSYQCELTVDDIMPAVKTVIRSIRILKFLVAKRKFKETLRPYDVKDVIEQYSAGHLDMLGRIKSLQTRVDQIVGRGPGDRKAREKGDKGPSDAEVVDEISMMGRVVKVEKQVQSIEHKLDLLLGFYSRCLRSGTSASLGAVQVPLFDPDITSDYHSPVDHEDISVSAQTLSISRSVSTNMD
In short: (§3)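 Whole-cell voltage clamp of CHO-K1 cells expressing homomeric KCNQ4. Holding potential −80 mV with depolarizing steps; current read at −10 mV before and after compound at several concentrations. EC50 derived from the concentration–response relationship, with the Hill coefficient reported.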

[4] = biological target: T2, Potassium voltage-gated channel subfamily KQT member 4 (Homo sapiens) (UniProt P56696); assay: as §2; in short: as §3
T2 sequence (whole entry): T1 sequence (P56696 whole entry)

[5] = biological target: T2, Potassium voltage-gated channel subfamily KQT member 4 (Homo sapiens); assay: Activity at human KCNQ4 expressed in CHOK1 cells assessed as ratio of amplitude of outward current in presence of test compound to amplitude of outward current in absence of test compound at 10 uM at +60 mV by whole cell patch clamp assay; in short: as §1
[6] = biological target: Potassium voltage-gated channel subfamily KQT member 2 (Rattus norvegicus) (UniProt O88943); assay: Activity at rat KCNQ2 expressed in CHOK1 cells assessed as ratio of amplitude of outward current in presence of test compound to amplitude of outward current in absence of test compound at 10 uM at -10 mV by whole cell patch clamp assay
In short: (§4)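 CHO-K1 cells expressing the channel, whole-cell voltage clamp, compound at 10 μM. Read-out is the outward current ratio I/I0 with and without compound, taken at −10 mV. I/I0 > 1 counts as activation and < 1 as inhibition. More than four cells per compound.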

[7] = biological target: Potassium voltage-gated channel subfamily KQT member 2 (Rattus norvegicus, UniProt O88943); assay: Activation of rat homomeric KCNQ2 expressed in CHOK1 cells increase in current amplitude at 30 uM at -10 mV by whole cell patch clamp assay relative to control
In short: (§5)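 CHO-K1 cells expressing homomeric KCNQ2, recorded by whole-cell voltage clamp. Holding potential −80 mV with step depolarizations; current amplitude at −10 mV compared before and after compound across 1–30 μM, reported as percent change in current.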

[8] = biological target: T3, Potassium voltage-gated channel subfamily KQT member 3 (Rattus norvegicus) (UniProt O88944); assay: Activity at rat KCNQ3 expressed in CHOK1 cells assessed as ratio of amplitude of outward current in presence of test compound to amplitude of outward current in absence of test compound at 10 uM at +60 mV by whole cell patch clamp assay; in short: as §1
T3 sequence (whole entry): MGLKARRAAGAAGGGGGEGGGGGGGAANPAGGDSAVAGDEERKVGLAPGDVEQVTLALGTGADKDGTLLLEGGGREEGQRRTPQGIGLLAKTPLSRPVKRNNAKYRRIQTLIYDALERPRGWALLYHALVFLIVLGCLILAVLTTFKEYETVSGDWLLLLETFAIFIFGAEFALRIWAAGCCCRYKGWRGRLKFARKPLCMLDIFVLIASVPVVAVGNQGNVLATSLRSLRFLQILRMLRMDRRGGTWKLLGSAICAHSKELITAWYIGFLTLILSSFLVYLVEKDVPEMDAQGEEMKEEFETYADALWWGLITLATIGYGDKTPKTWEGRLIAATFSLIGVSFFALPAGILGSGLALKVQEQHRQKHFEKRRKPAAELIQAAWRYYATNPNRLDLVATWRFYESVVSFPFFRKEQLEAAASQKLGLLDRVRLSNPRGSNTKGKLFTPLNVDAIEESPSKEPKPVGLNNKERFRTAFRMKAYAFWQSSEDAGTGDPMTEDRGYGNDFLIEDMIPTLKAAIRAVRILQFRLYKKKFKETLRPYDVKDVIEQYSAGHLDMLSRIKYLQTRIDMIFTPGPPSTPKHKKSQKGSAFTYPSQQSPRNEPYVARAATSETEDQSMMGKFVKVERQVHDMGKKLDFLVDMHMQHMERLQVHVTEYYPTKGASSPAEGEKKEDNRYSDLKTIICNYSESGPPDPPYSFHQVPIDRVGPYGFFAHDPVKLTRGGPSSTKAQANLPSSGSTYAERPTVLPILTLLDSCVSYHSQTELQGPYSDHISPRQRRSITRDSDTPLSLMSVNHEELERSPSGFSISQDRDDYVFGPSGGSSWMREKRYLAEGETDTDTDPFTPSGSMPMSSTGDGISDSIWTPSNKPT

[9] = biological target: T2, Potassium voltage-gated channel subfamily KQT member 4 (Homo sapiens); assay: Activity at human KCNQ4 expressed in CHOK1 cells assessed as ratio of amplitude of outward current in presence of test compound to amplitude of outward current in absence of test compound at 10 uM at -10 mV by whole cell patch clamp assay; in short: as §4
[10] = biological target: Potassium voltage-gated channel subfamily KQT member 2 (Rattus norvegicus) (UniProt O88943); assay: Activity at rat homomeric KCNQ2 expressed in CHOK1 cells assessed as effect on current amplitude up to 30 uM at -10 mV by whole cell patch clamp assay; in short: as §5

Chain of Potassium voltage-gated channel subfamily KQT member 2 (Rattus norvegicus) (O88943 whole entry): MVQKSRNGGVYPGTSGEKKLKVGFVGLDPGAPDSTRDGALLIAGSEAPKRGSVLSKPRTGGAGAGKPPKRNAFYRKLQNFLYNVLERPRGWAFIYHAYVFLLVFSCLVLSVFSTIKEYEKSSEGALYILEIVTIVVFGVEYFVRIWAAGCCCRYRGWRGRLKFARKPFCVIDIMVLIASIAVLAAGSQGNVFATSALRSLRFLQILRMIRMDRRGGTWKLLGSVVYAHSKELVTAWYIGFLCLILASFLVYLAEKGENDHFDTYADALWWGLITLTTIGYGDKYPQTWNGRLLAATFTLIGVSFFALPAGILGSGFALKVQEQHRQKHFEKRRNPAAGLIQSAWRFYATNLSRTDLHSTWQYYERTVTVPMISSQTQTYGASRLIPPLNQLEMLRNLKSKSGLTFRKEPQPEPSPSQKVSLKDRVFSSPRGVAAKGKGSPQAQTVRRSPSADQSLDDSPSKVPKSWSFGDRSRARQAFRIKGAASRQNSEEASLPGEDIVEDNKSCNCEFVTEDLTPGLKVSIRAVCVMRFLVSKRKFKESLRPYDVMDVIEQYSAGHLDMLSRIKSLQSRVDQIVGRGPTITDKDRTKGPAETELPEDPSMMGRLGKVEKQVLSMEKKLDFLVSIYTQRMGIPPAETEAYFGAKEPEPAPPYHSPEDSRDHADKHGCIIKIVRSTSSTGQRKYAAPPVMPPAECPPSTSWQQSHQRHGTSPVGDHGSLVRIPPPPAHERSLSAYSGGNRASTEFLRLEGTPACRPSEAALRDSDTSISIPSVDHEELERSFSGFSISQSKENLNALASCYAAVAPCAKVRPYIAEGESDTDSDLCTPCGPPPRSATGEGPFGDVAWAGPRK
Chain of Potassium voltage-gated channel subfamily KQT member 5 (Q9NR82 whole entry): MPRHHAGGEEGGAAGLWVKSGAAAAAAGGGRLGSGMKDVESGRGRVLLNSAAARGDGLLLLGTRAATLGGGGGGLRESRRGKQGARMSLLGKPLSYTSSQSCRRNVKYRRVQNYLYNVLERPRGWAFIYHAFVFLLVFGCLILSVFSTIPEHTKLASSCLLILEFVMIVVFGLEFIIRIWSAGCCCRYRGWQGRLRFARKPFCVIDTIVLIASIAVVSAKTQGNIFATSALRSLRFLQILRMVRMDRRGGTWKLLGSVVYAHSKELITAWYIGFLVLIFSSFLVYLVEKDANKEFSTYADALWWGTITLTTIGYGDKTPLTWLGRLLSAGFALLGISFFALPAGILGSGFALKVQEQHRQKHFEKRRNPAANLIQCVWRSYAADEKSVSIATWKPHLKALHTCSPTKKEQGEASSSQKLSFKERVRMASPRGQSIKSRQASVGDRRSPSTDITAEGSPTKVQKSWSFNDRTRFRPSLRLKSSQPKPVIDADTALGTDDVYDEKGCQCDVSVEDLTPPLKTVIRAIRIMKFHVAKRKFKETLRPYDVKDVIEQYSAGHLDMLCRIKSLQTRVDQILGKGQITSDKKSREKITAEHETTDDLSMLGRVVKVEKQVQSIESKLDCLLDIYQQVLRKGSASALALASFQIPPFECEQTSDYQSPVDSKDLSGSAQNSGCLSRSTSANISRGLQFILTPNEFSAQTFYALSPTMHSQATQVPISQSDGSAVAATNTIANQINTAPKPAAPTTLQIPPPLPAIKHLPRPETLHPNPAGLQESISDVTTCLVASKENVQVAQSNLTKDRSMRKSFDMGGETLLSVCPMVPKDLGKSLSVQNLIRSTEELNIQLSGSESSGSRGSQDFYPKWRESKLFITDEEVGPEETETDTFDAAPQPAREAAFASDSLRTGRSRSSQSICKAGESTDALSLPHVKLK
Chain of Potassium voltage-gated channel subfamily KQT member 2 (O88943 whole entry): as the sequence (O88943 whole entry) above

SMILES: C#CCN(Cc1ccc(F)cc1)c1ccc(NC(=O)OCC)c(NC(=O)OCC)c1
- Ratio [1]: 4.8
- Ratio [2]: 0.8
- EC50 [3]: 890 nM
- Activity [4]: Dose-dependent effect
- Ratio [5]: 6.6
- Ratio [6]: 0.94
- Activity [7]: 2%
- Ratio [8]: 1.7
- Ratio [9]: 5.68
- Activity [10]: inactive
